Measured values taken from ChEMBL document CHEMBL1133729, “Design, synthesis, and structure-activity relationships of phthalimide-phenylpiperazines: a novel series of potent and selective alpha(1)(a)-adrenergic receptor antagonists” (J Med Chem, 2000).

What was measured:
[1] = molecular target: phenylalkylamine-sensitive L-type Ca2+ channel (Rattus norvegicus, UniProt P22002+P27732+Q02485); assay: Inhibition of [3H]nitrendipine binding to phenylalkylamine-sensitive [Ca2+] L-type channels in rat cerebral cortex at 1 uM; format: tissue-based; details: probe [3H]nitrendipine
[2] = molecular target: T1, Alpha-1B adrenergic receptor (Homo sapiens, UniProt P35368); assay: Binding affinity towards cloned human alpha-1B adrenergic receptor was determined using [125]-HEAT as radioligand
T1 sequence (P35368 whole entry): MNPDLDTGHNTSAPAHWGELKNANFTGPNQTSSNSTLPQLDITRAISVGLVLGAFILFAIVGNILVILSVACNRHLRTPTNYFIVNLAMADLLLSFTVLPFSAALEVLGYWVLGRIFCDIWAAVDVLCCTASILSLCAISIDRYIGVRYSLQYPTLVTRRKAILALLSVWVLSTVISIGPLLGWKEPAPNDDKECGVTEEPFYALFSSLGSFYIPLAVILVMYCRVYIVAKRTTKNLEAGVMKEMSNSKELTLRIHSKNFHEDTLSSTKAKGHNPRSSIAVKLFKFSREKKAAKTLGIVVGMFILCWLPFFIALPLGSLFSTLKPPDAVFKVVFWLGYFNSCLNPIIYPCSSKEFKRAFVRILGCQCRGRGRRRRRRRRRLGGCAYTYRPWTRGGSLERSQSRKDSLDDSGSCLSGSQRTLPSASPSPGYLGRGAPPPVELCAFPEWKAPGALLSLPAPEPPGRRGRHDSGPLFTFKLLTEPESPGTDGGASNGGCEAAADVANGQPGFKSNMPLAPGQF
In short: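 Human α1a, α1b and α1d cDNAs transiently expressed in COS-1 cells (DEAE-dextran); membranes harvested 72 h post-transfection. Competition versus 50 pM [125I]HEAT (final), 0.1 pM–10 μM test compound in half-log steps, in TNE buffer pH 7.4. Membrane protein 0.1 μg (α1a, α1b) or 2.6 μg (α1d); 1 h at 25 °C. Filtration, scintillation counting; Ki = IC50/(1 + [L]/Kd). Ratios are subtype Ki over α1a Ki.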

D(2) dopamine receptor [3] = molecular target: T2, D(2) dopamine receptor (Homo sapiens, UniProt P14416); assay: Compound at 1 uM was tested for the inhibition of radioligand [3H]spiperone binding to recombinant human Dopamine receptor D2L
T2 sequence (P14416 whole entry): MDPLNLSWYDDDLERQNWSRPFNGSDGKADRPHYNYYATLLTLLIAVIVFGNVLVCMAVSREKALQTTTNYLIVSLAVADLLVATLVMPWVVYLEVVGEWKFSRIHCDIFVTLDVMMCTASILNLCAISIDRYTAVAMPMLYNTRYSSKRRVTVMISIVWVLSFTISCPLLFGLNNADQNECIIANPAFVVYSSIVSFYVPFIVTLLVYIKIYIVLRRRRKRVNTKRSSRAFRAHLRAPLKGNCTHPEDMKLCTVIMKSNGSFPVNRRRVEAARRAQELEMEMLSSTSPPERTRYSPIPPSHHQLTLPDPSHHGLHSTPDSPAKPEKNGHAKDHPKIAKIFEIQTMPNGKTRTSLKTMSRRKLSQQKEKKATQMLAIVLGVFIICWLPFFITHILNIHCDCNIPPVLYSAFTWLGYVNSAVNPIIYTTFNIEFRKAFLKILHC
In short: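 D2L (human, CHO-expressed) membranes; [3H]spiperone, 25 °C, 120 min; pH 7.4 Tris-HCl/NaCl/EDTA; nonspecific with 10 μM haloperidol. Compound at 1 μM, percent inhibition in duplicate; filtration, scintillation counting.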

[4] = molecular target: Dihydropyridine-sensitive L-type Ca2+ channel (Rattus norvegicus, UniProt P22002+P27732+Q02485); assay: Inhibition of [3H]nitrendipine binding to Dihydropyridine-sensitive L-type [Ca2+] channel in rat cerebral cortex at 1 uM; format: tissue-based; details: probe [3H]nitrendipine
In short: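 Rat cerebral cortex membranes as source of dihydropyridine-sensitive L-type Ca2+ channels; [3H]nitrendipine, 25 °C for 90 min, pH 7.4 Tris-HCl/NaCl/EDTA; 1 μM nifedipine for nonspecific binding. Percent inhibition at the single compound concentration given in each line; filtration, scintillation counting.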

D(2) dopamine receptor [5] = molecular target: T2, D(2) dopamine receptor; assay: Binding affinity towards recombinant human Dopamine receptor D2S was determined using [3H]spiperone as radioligand
In short: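 Recombinant human D2S in CHO cell membranes; [3H]spiperone incubated 120 min at 37 °C, buffer 50 mM Tris-HCl, 150 mM NaCl, 5 mM EDTA, pH 7.4; nonspecific with 10 μM haloperidol. Filtered, counted by scintillation. Ki via Cheng–Prusoff from fitted IC50, mean ± SEM of three experiments.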

[6] = molecular target: Alpha-2B adrenergic receptor (Rattus norvegicus, UniProt P19328); assay: Binding affinity towards rat alpha-2B adrenergic receptor was determined using [3H]yohimbine as radioligand
Sequence of Alpha-2B adrenergic receptor (P19328 whole entry): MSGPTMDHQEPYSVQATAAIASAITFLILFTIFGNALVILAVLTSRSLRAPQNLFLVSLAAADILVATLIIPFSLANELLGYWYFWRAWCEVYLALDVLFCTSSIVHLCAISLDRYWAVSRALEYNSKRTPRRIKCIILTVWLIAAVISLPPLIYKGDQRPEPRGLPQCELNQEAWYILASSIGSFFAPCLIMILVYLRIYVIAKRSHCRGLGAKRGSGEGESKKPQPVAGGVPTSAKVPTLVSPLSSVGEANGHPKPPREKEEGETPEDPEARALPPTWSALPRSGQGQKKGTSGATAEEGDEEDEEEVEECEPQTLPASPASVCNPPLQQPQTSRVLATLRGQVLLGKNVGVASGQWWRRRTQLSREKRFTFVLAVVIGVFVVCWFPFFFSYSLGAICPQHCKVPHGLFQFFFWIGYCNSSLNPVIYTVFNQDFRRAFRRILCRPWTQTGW
In short: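 Membranes from rat kidney cortex; [3H]yohimbine binding at 25 °C for 30 min in 50 mM Tris-HCl, 150 mM NaCl, 5 mM EDTA, pH 7.4. Nonspecific binding defined with 10 μM phentolamine. Filtration, washes, scintillation counting. IC50 from nonlinear regression, Ki by Cheng–Prusoff, mean ± SEM of three independent experiments.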

[7] = molecular target: 5-hydroxytryptamine receptor 7 (Homo sapiens, UniProt P34969); assay: Binding affinity towards recombinant human 5-hydroxytryptamine 7 receptor was determined using [3H]LSD as radioligand
Sequence of 5-hydroxytryptamine receptor 7 (P34969 whole entry): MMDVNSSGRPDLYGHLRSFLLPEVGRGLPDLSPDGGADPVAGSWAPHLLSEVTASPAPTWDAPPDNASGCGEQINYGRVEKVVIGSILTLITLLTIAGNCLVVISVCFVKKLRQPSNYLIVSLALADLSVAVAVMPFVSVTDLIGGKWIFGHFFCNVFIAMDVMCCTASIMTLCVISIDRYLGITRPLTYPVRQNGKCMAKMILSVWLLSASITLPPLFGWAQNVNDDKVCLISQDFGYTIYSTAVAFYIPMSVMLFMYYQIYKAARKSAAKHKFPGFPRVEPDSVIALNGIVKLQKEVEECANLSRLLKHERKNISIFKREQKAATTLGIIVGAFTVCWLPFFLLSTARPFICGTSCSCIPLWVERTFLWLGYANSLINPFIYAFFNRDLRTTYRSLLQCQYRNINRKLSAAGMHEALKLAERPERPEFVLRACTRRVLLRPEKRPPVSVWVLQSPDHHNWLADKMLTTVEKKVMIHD
In short: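 Membranes were from CHO cells expressing recombinant human 5-HT7. [3H]LSD binding was run for 120 min at 37 °C in 50 mM Tris-HCl, 150 mM NaCl, 5 mM EDTA, pH 7.4, with nonspecific binding set by 5 μM 5-HT. Filtration and scintillation counting followed. Ki came from IC50 by Cheng–Prusoff, mean ± SEM of three experiments.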

Rattus norvegicus [8] = species: Rattus norvegicus; assay: Displacement of [3H]-idazoxan from imidazoline receptor I-2 of rat cerebral cortex; format: tissue-based; details: concentration not given here
In short: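 Rat cerebral cortex membranes; [3H]idazoxan at 25 °C for 30 min in 50 mM Tris-HCl, 150 mM NaCl, 5 mM EDTA, pH 7.4; nonspecific binding with 1 μM idazoxan. Filtered, washed three to four times, scintillation counted; duplicate determinations.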

[9] = molecular target: Histamine H1 receptor (Cavia porcellus) (UniProt P31389); assay: Compound at 1 uM was tested for the inhibition of radioligand [3H]pyrilamine binding to peripheral histamine H1 receptor in guinea pig lung
Sequence of Histamine H1 receptor (Cavia porcellus) (P31389 whole entry): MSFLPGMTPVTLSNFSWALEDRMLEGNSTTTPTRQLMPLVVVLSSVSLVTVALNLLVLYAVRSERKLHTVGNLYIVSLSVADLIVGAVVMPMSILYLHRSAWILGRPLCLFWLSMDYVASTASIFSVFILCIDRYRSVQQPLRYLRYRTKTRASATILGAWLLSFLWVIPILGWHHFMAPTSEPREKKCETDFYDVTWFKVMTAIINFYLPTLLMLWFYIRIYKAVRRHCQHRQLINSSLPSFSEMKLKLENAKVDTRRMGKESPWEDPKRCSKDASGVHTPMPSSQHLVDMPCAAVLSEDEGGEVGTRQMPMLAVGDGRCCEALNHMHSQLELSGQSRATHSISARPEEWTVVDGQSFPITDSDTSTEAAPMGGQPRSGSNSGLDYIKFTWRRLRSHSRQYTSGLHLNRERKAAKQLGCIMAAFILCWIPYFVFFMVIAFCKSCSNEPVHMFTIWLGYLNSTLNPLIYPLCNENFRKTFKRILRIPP

D(3) dopamine receptor = D(3) dopamine receptor (Homo sapiens, UniProt P35462); assay: Binding affinity towards recombinant human Dopamine receptor D3 was determined using [3H]spiperone as radioligand
Sequence of D(3) dopamine receptor (P35462 whole entry): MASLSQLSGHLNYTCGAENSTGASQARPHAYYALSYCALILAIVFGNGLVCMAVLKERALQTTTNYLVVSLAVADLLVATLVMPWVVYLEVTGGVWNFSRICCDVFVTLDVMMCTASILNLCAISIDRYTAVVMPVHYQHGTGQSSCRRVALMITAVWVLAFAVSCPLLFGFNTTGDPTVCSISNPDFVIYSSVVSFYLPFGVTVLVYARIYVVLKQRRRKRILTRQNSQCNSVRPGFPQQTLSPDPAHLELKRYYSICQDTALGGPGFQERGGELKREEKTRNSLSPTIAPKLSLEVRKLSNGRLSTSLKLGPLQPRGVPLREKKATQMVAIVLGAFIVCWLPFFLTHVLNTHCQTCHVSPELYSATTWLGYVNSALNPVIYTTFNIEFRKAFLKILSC

D(2) dopamine receptor [10] = molecular target: T2, D(2) dopamine receptor; assay: Binding affinity towards recombinant human Dopamine receptor D2L was determined using [3H]spiperone as radioligand
In short: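 CHO-expressed human D2L membranes; [3H]spiperone, 25 °C for 120 min, pH 7.4 Tris-HCl/NaCl/EDTA buffer; haloperidol (10 μM) for nonspecific binding. Filtration, scintillation counting. IC50 by nonlinear least squares fitting; Ki by Cheng–Prusoff; mean ± SEM, three independent experiments.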

Rattus norvegicus [11] = species: Rattus norvegicus; assay: Antagonist dissociation equilibrium constant was tested against rat aorta contraction; format: functional
In short: (§1)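 Isolated Long Evans male rat (275 ± 25 g) abdominal aortic strips (3-4 mm wide) or prostate strips (8-10 mm x 1-2 mm), 2 g resting tension, modified Krebs at 37 °C, 95% O2/5% CO2, pH 7.4, 60 min equilibration; isometric tension.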

Rattus norvegicus [12] = species: Rattus norvegicus; assay: Antagonist dissociation equilibrium constant was tested against rat prosta contraction; format: functional; in short: as §1
[13] = Ratio of rat aorta KB to rat prostate KB; format: functional
In short: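 Long Evans male rats (275 ± 25 g); aortic and prostate strips at 2 g resting tension in modified Krebs, 37 °C, 95% O2/5% CO2, pH 7.4, isometric recording. Cumulative NE curves (0.001–100 μM), repeated after 5 min with one of three antagonist concentrations. KB = [B]/(CR − 1) from EC50 shifts; value is aorta KB divided by prostate KB.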

[14] = molecular target: Voltage-gated L-type calcium channel (Rattus norvegicus, UniProt P22002+Q02485+P27732); assay: Inhibition of [3H]nitrendipine binding to phenylalkylamine-sensitive [Ca2+] L-type channels in rat cerebral cortex; format: tissue-based

inhibition at 1 µM [1] [%] | Ki [2] [nM] | inhibition (D(2) dopamine receptor [3]) [%] | inhibition at 1 µM [4] [%] | Ki (D(2) dopamine receptor [5]) [nM] | Ki [6] [nM] | Ki [7] [nM] | inhibition (Rattus norvegicus [8]) [%] | inhibition [9] [%] | Ki (D(3) dopamine receptor) [nM] | Ki (D(2) dopamine receptor [10]) [nM] | Ki [14] [nM] | SMILES | pKB (Rattus norvegicus [11]) | pKB (Rattus norvegicus [12]) | Ratio [13]
69 | > 2000 | 83 | 53 |  |  |  |  |  |  |  |  | Cc1ccc(N2C(=O)c3ccc(C(=O)NCCCN4CCN(c5ccccc5OC(C)C)CC4)cc3C2=O)cc1 |  |  | 
20 | 1.92 | 53 | 22 | 78 | 80 | 84 | 64 | 7 | 0.28 | 13 |  | CCOc1ccccc1OCCN[C@H](C)Cc1ccc(OC)c(S(N)(=O)=O)c1 [TAMSULOSIN] | 10.76 | 9.33 | 
81 | > 2000 | 55 | 67 |  |  |  |  | 69 |  |  |  | CC(C)Oc1ccccc1N1CCN(C[C@@H](O)CNC(=O)c2ccc3c(c2)C(=O)N(c2cccc(F)c2)C3=O)CC1 | 6.47 | 7.81 | 22.6
 | > 1650 | 68 |  |  |  |  |  |  |  |  |  | Cc1ccc(N2C(=O)c3ccc(C(=O)NC[C@H](O)CN4CCN(c5ccccc5OC(C)C)CC4)cc3C2=O)cc1 | 5.9 | 6.78 | 7.6
57 | > 2000 | 71 |  | 25 | 169 | 10 |  |  | 62 | 23 | 760 | CC(C)Oc1ccccc1N1CCN(C[C@@H](O)CNC(=O)c2ccc3c(c2)C(=O)N(c2ccc(N(C)C)cc2)C3=O)CC1 | 5.84 | 7.39 | 35.2
 | 361 | 83 |  |  |  |  |  |  |  |  |  | COc1ccc(N2C(=O)c3ccc(C(=O)NCCCN4CCN(c5ccccc5OC(C)C)CC4)cc3C2=O)cc1 |  |  | 
72 | 482 | 89 | 76 |  |  |  | 66 | 75 |  |  |  | CC(C)Oc1ccccc1N1CCN(CCCNC(=O)c2ccc3c(c2)C(=O)N(c2cccc(F)c2)C3=O)CC1 |  |  | 
